# GPR7 antag: human neuropeptides B/W receptor 1 antagonism. AID 1861. P48145. GPR7-expressing cells, fluorescence antagonist assay. inhibition, % at 4.4 µM. 290,000 tested, 1.1% active; in the data active means inhibition above about 16%, passing the limit was not always enough;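 further: cells stimulated with the agonist NPW; 0% = agonist with vehicle and 100% = vehicle without agonist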
# OX1R antag-1: human HCRTR1 antagonism. 330,000 tested, 0.43% active. inhibition, % at 5 µM. CHO/OX1R cells, Fluo-8 calcium fluorescence, orexin A;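 active means inhibition above its plate's threshold, mean inhibition of all tested compounds on the plate plus 3 SD, cut at about 37% in these data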;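 further: 0% = orexin A challenge wells and 100% = SB-334867-A antagonist wells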
# Target sequence (O43613 whole entry, looked up): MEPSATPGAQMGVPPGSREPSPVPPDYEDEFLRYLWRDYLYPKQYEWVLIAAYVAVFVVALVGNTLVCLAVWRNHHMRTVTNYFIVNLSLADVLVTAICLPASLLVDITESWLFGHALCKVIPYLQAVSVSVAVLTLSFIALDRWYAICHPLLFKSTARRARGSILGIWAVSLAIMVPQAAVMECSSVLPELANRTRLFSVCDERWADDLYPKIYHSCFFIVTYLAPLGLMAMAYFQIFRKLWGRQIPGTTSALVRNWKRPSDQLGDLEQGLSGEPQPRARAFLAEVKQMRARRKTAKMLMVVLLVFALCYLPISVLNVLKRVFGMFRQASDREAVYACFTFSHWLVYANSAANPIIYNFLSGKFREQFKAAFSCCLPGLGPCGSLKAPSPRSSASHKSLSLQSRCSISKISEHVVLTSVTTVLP
# CHO parental Ca: counter-screen for OX1R antagonists: effect in parental CHO cells; parental CHO-K1, ATP-induced calcium, Fluo-8 fluorescence; inhibition, % at 5.6 µM; 330,000 tested, 0.63% active;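 active means inhibition above that plate's mean sample inhibition plus 3 SD, cut at about 26% in these data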;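 further: 0% = ATP-challenged DMSO wells and 100% = DMSO wells without ATP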
#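 Material – parental CHO cells · Reagent – ATP stimulus · Compound – single nominal dose of 5.6 µM per compound · Detection – Fluo-8 fluorescence · Read-out basis – percent inhibition of calcium signal · Controls – ATP-challenged DMSO wells low, unchallenged DMSO wells high · Repeats – no replicates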
# TAAR1 antag: human TAAR1 antagonism; CHO RD-HGA16 TAAR1, Fluo-8 calcium fluorescence, antagonist; Q96RJ0; 360,000 tested, 1.5% active; inhibition, % at 3 µM; AID 624466;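 active means inhibition above a per-plate cutoff, the mean inhibition of test compounds on that plate plus 3 SD, cut at about 49% in these data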;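 further: 0% = DMSO plus EC80 beta-PEA response and 100% = DMSO alone without agonist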
#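 Assay system: CHO-derived RD-HGA16 cells stably expressing human TAAR1 plus Gα16. Timing: 140 s kinetic read after compound, 140 s after agonist. Technique: kinetic Fluo-8 calcium fluorescence measurement. Measure: % inhibition of agonist calcium response.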
# TAAR1 agonist: human TAAR1 agonism. 360,000 tested, 0.99% active. CHO RD-HGA16 TAAR1, Fluo-8 calcium fluorescence; vehicle wells 0%, saturating PEA agonist 100%. Q96RJ0. activation, % at 3 µM;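 active means activation above the mean activation of all test compounds in the run plus 3 SD, cut at about 38% in these data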
#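 test system = CHO RD-HGA16 cells carrying human TAAR1 plus Gα16 | schedule = 17-24 h seeding, 75 min 37 °C dye, 30 min RT | compound dosing = 3 µM single concentration | control set = DMSO and PEA EC100 | replicates = n 1 | signal = Fluo-8 fluorescence, 5 s baseline then 140 s kinetic read | measure = percent activation vs PEA EC100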
# OX1R antag-2: antagonists of human orexin 1 receptor (OX1R). 330,000 tested, 1.8% active. inhibition, % at 6.6 µM. OX1R-expressing cells, FRET antagonist read-out; in the data active means inhibition mostly above about 38%, no sharp cut-off; inactive means mostly below about 40%;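 further: 0% = agonist challenge alone and 100% = reference antagonist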
# GPR7 antag conf: confirmation of human GPR7 antagonists; inhibition, % at 4.4 µM; shares compounds with GPR7 antag; GPR7-expressing cells, calcium fluorescence antagonist mode; 2,400 tested, 52% active; in the data active means inhibition above about 24%;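 further: stimulated with the GPR7 agonist NPW; 0% = agonist plus vehicle and 100% = vehicle alone without agonist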
# MCHR1 antag: antagonizes human MCHR1, a GPR7 antagonist counter-screen | inhibition, % at 4.4 µM | shares compounds with GPR7 antag | MCHR1-expressing cells, fluorescence antagonist assay | 2,400 tested, 62% active; in the data active means inhibition above about 22%;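 further: 0% = vehicle with agonist and 100% = vehicle without agonist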
# An asterisk follows results filed as active; · = no result shown. In the library only some 4.5% were active in any assay of this set; here they are far more common.
SMILES,GPR7 antag,OX1R antag-1,CHO parental Ca,TAAR1 antag,TAAR1 agonist,OX1R antag-2,GPR7 antag conf,MCHR1 antag
Cn1cnc2nc[nH]c2c1=O,·,·,·,1,2,·,·,·
COc1ccc(Br)cc1C1NC(=O)NC(C)=C1C(=O)N(C)C (stereo unspecified),23*,-12,-5,10,7,2,5,4
O=C(N/N=C/c1ccccc1F)c1cc2c(ccc3ccccc32)o1,-15,-4,-14,-23,1,32,·,·
COc1cc(C(=O)Nc2cccc(-n3cnnn3)c2)cc(OC)c1OC,-10,-15,-12,2,6,28,·,·
CO[C@@]12[C@@H]3N[C@@H]3CN1C1=C(C(=O)C(N)=C(C)C1=O)[C@@H]2COC(N)=O,·,·,·,-5,1,·,·,·
NS(=O)(=O)c1ccc(NC(=S)Nc2ccc(S(=O)(=O)N3CCCC3)cc2)cc1,-4,-7,2,21,3,11,·,·
COc1ccc(-c2csc(NC(=O)c3ccccc3C(=O)O)n2)cc1,-6,-2,3,-5,-2,14,·,·
CCOC(=O)c1[nH]c2ccc(OC)cc2c1NS(=O)(=O)c1ccc(OC)cc1OC,22*,-8,-8,-2,3,11,32*,21
Cc1nonc1CN(C)C(=O)c1cc(COc2ccc(F)cc2Cl)on1,30*,-17,9,-12,0,17,24,26*
CN(C)CCCN(C(=O)c1ccc2c(c1)OCCO2)c1nc2ccc(Cl)cc2s1,51*,6,12,34,15,11,61*,46*
CCOC(=O)C1(Cc2ccc(OC)cc2)CCN(C(=O)c2cc(C)on2)CC1,25*,-6,-26,-6,3,5,0,3
CS(=O)(=O)c1ncc(Cl)c(C(=O)Nc2ccc(OC(F)F)cc2)n1,51*,14,14,·,·,53*,88*,94*
Cc1onc(-c2ccccc2)c1C(=O)Nc1ncc([N+](=O)[O-])s1,27*,-3,5,-1,8,26,19,37*
COc1cc(C(=S)N2CCOCC2)ccc1OC(=O)c1ccc(Br)cc1,42*,·,·,75*,12,·,66*,81*
CNc1nc(NCc2cccc(OC)c2)c2sccc2n1,·,·,·,21,27,·,·,·
CCn1c(SCCOc2ccc(Cl)cc2)nnc1-c1cccs1,29*,-18,-20,6,1,17,9,31*
CCOC(=O)[C@@H]1[C@H]2COc3ccccc3[C@H]2N2C(=O)N(c3ccc(Cl)cc3)C(=O)[C@@]12C,-11,-8,-20,·,·,18,·,·
Cc1noc(C)c1S(=O)(=O)N(C)C[C@@H]1OCc2cnnn2CCCC(=O)N([C@@H](C)CO)C[C@@H]1C,·,·,·,2,7,·,·,·
CCc1ccc2[nH]c(=O)c(C(c3nnnn3Cc3ccc(OC)cc3)N3CCOCC3)cc2c1 (stereo unspecified),29*,-20,-22,13,6,10,5,14
CCOC(=O)N1CCN(C(=O)c2ccc(CSc3ccc(Cl)cc3)cc2)CC1,25*,·,·,23,3,·,22,49*
O=C(Cn1nc([N+](=O)[O-])nc1Br)NC(c1ccccc1)c1ccccc1,34*,-26,-14,14,3,22,12,14
O=C(NCCc1ccccc1F)C1CCCN1S(=O)(=O)c1ccc2ccccc2c1 (stereo unspecified),23*,-5,-30,12,20,18,10,22*
Cc1oc2c(C)c(O)ccc2c(=O)c1-c1cnn(-c2ccccc2)c1,28*,-6,-2,-3,4,8,19,3
S=c1[nH]nc(SCc2ccccc2)c2[nH]cnc12,·,·,·,-13,2,·,·,·
O=C(CSc1ncnc2c1cnn2-c1ccccc1)NC1CCS(=O)(=O)C1 (stereo unspecified),·,-12,-12,-12,3,6,·,·
SMILES,GPR7 antag,OX1R antag-1,CHO parental Ca,TAAR1 antag,TAAR1 agonist,OX1R antag-2,GPR7 antag conf,MCHR1 antag
CCOc1cc(/C=C(/C#N)c2nc3ccccc3[nH]2)ccc1OCc1ccc(C(=O)O)o1,-1,-11,-3,-18,0,4,·,·
COc1cc(/C(O)=C(\C#N)c2nc3ccccc3[nH]2)cc(OC)c1OC,-17,·,·,29,10,·,·,·
Cc1ccc(Cc2c(-c3ccc(Cl)cc3)nc3c(Cl)cc(C(F)(F)F)cn23)cc1,·,·,·,-20,3,·,·,·
CCCC(=O)Nc1nc(-c2ccc(OC)cc2)cs1,22*,-15,-12,2,10,17,24*,36*
Cc1ccc(NS(=O)(=O)c2ccc(C(=O)N3CCCCCCC3)cc2)cc1,26*,-7,-1,18,54*,21,29*,28*
Cc1cc(N2CCNC[C@H]2C)ccc1N1C[C@@H](C)O[C@@H](C)C1,·,·,·,9,2,·,·,·
O=C(CSc1ccc(F)cc1)Nc1ccc2c(c1)C(=O)NC2=O,25*,0,31,28,2,21,36*,43*
CC(=O)c1ccc(Nc2nc(C(N)COCc3ccccc3)cs2)cc1 (stereo unspecified),·,·,·,13,5,·,·,·
CCOC(=O)C1=C(C)NC(C)=C(C(=O)OCC)C1C(=O)OCC(=O)NCc1ccccc1,·,-30,-21,30,7,8,·,·
Cc1ccc(C2CC(c3ccc(F)cc3)Nc3nc(N)nn32)cc1 (stereo unspecified),21*,2,1,6,13,7,21,8
NS(=O)(=O)c1ccc(CCNCc2cc(Br)ccc2OCc2ccccc2F)cc1,38*,49*,60*,36,8,20,53*,76*
Cc1ccc(N/C(N)=N/c2nc(C)cc(C)n2)cc1,75*,7,3,27,24,18,64*,73*
OCCN1CCN(c2ncnc3c2c(-c2ccccc2)cn3-c2ccc(Br)cc2)CC1,1,-16,-10,24,6,20,·,·
CCN1C(=O)[C@@H]2[C@@H](c3ccc(-c4ccc(C(C)=O)cc4)c(OC)c3)N3CCC[C@@]3(C(=O)OC)[C@@H]2C1=O,·,-16,-14,12,1,7,·,·
Cc1ccccc1NC(=O)CSCc1nc(N)nc(Nc2ccccc2C)n1,21*,-11,-9,5,4,30,-2,6
Cc1[nH]c2ccccc2c1CN1CCN(c2ccccn2)CC1,-2,9,2,-11,6,24,·,·

# Compound activity deposited in PubChem by The Scripps Research Institute Molecular Screening Center.
